Test results as given in ChEMBL document CHEMBL4689842, “EUbOPEN Chemogenomics Library wave 1” (2021).

Legend:
Format in all cases: toxicity, cell-based
Fibroblast [1] = experiment: Multiplex assay against human fibroblast
Summary of the method: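 Imaging took place on a CQ1 microscope at 37°C and 5% CO2 once compound had been added to live cells stained at seeding with Hoechst33342, BioTracker Green Microtubule Cytoskeleton Dye, MitoTracker Red and Annexin V Alexa Fluor 680. CellPathfinder machine-learning gating classed cells as Hoechst high-intensity objects or normal cells, classed normal cells as having healthy, pyknosed or fragmented nuclei, and classed pyknosed cells as mitotic or apoptotic. Tubulin, mitochondrial-mass and membrane-permeability phenotypes are per cents of the healthy-nucleus cells.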

HEK-293T = experiment: Incucyte cell viability with HEK293T; conditions: human, 10 µM, compound concentration 10 uM; further: filed as whole numbers so only -1 and 0 and 1 occur
Fibroblast [2] = experiment: Incucyte cell viability with human fibroblast; conditions: 10 µM, compound concentration 10 uM; further: filed as whole numbers so only -1 and 0 and 1 occur
U2OS = experiment: Incucyte cell viability with U2OS; conditions: human, 10 µM, compound concentration 10 uM; further: filed as whole numbers so only -1 and 0 and 1 occur
[3] = 12 h, 1 µM, compound concentration 1 uM, replicate 1
[4] = 12 h, 1 µM, compound concentration 1 uM, replicate 2
[5] = 12 h, 10 µM, compound concentration 10 uM, replicate 1
[6] = 12 h, 10 µM, compound concentration 10 uM, replicate 2
[7] = 24 h, 1 µM, compound concentration 1 uM, replicate 1
[8] = 24 h, 1 µM, compound concentration 1 uM, replicate 2
[9] = 24 h, 10 µM, compound concentration 10 uM, replicate 1
[10] = 24 h, 10 µM, compound concentration 10 uM, replicate 2
[11] = 48 h, 1 µM, compound concentration 1 uM, replicate 1
[12] = 48 h, 1 µM, compound concentration 1 uM, replicate 2
[13] = 48 h, 10 µM, compound concentration 10 uM, replicate 1
[14] = 48 h, 10 µM, compound concentration 10 uM, replicate 2
[15] = 0 h, replicate number 1, timepoint 0 hours
[16] = 0 h, replicate number 2, timepoint 0 hours
[17] = 6 h, replicate number 1, timepoint 6 hours
[18] = 12 h, replicate number 1, timepoint 12 hours
[19] = 18 h, replicate number 1, timepoint 18 hours
[20] = 24 h, replicate number 1, timepoint 24 hours
[21] = 12 h, replicate number 2, timepoint 12 hours

## C=CC(=O)Nc1cc(-n2c(=O)ccc3cnc4ccc(-c5ccc(NS(C)(=O)=O)cc5)cc4c32)ccc1C
Fibroblast [1]; [3]
  Population Apoptotic (%): 52%
  Population Fragmented Nuclei (%): 37%
  Population Healthy Nuclei (%): 32%
  Population Hoechst High Intensity Objects (%): 7%
  Population Membrane Permeable-Phenotype (%): 15%
  Population Mitochondria Different-Phenotype (%): 3%
  Population Mitotic Cells (%): 47%
  Population Normal (%): 92%
  Population Pyknosed Nuclei (%): 29%
  Population Tubulin-Different-Phenotype (%): 30%
  Total Cell Count: 85
Fibroblast [1]; [4]
  Population Apoptotic (%): 33%
  Population Fragmented Nuclei (%): 10%
  Population Healthy Nuclei (%): 77%
  Population Membrane Permeable-Phenotype (%): 0%
  Population Mitochondria Different-Phenotype (%): 10%
  Population Mitotic Cells (%): 66%
  Population Pyknosed Nuclei (%): 12%
  Population Tubulin-Different-Phenotype (%): 10%
  Total Cell Count: 53
Fibroblast [1]; [5]
  Population Apoptotic (%): 51%
  Population Fragmented Nuclei (%): 30%
  Population Healthy Nuclei (%): 39%
  Population Hoechst High Intensity Objects (%): 8%
  Population Membrane Permeable-Phenotype (%): 32%
  Population Mitochondria Different-Phenotype (%): 13%
  Population Mitotic Cells (%): 48%
  Population Normal (%): 91%
  Population Pyknosed Nuclei (%): 30%
  Population Tubulin-Different-Phenotype (%): 55%
  Total Cell Count: 120
Fibroblast [1]; [6]
  Population Apoptotic (%): 76%
  Population Fragmented Nuclei (%): 8%
  Population Healthy Nuclei (%): 54%
  Population Hoechst High Intensity Objects (%): 9%
  Population Membrane Permeable-Phenotype (%): 12%
  Population Mitochondria Different-Phenotype (%): 56%
  Population Mitotic Cells (%): 23%
  Population Normal (%): 90%
  Population Pyknosed Nuclei (%): 36%
  Population Tubulin-Different-Phenotype (%): 52%
  Total Cell Count: 51
Fibroblast [1]; [7]
  Population Apoptotic (%): 54%
  Population Fragmented Nuclei (%): 23%
  Population Healthy Nuclei (%): 44%
  Population Hoechst High Intensity Objects (%): 11%
  Population Membrane Permeable-Phenotype (%): 22%
  Population Mitochondria Different-Phenotype (%): 16%
  Population Mitotic Cells (%): 45%
  Population Normal (%): 88%
  Population Pyknosed Nuclei (%): 31%
  Population Tubulin-Different-Phenotype (%): 38%
  Total Cell Count: 78
Fibroblast [1]; [8]
  Population Apoptotic (%): 55%
  Population Fragmented Nuclei (%): 11%
  Population Healthy Nuclei (%): 76%
  Population Hoechst High Intensity Objects (%): 2%
  Population Membrane Permeable-Phenotype (%): 3%
  Population Mitochondria Different-Phenotype (%): 15%
  Population Mitotic Cells (%): 44%
  Population Normal (%): 97%
  Population Pyknosed Nuclei (%): 11%
  Population Tubulin-Different-Phenotype (%): 22%
  Total Cell Count: 79
Fibroblast [1]; [9]
  Population Apoptotic (%): 50%
  Population Fragmented Nuclei (%): 36%
  Population Healthy Nuclei (%): 39%
  Population Hoechst High Intensity Objects (%): 9%
  Population Membrane Permeable-Phenotype (%): 35%
  Population Mitochondria Different-Phenotype (%): 5%
  Population Mitotic Cells (%): 50%
  Population Normal (%): 90%
  Population Pyknosed Nuclei (%): 23%
  Population Tubulin-Different-Phenotype (%): 50%
  Total Cell Count: 141
Fibroblast [1]; [10]
  Population Apoptotic (%): 84%
  Population Fragmented Nuclei (%): 21%
  Population Healthy Nuclei (%): 32%
  Population Hoechst High Intensity Objects (%): 5%
  Population Membrane Permeable-Phenotype (%): 22%
  Population Mitochondria Different-Phenotype (%): 50%
  Population Mitotic Cells (%): 15%
  Population Normal (%): 94%
  Population Pyknosed Nuclei (%): 46%
  Population Tubulin-Different-Phenotype (%): 33%
  Total Cell Count: 59
Fibroblast [1]; [11]
  Population Apoptotic (%): 61%
  Population Fragmented Nuclei (%): 32%
  Population Healthy Nuclei (%): 43%
  Population Hoechst High Intensity Objects (%): 6%
  Population Membrane Permeable-Phenotype (%): 25%
  Population Mitochondria Different-Phenotype (%): 3%
  Population Mitotic Cells (%): 38%
  Population Normal (%): 93%
  Population Pyknosed Nuclei (%): 24%
  Population Tubulin-Different-Phenotype (%): 34%
  Total Cell Count: 79
Fibroblast [1]; [12]
  Population Apoptotic (%): 0%
  Population Fragmented Nuclei (%): 28%
  Population Healthy Nuclei (%): 65%
  Population Hoechst High Intensity Objects (%): 12%
  Population Membrane Permeable-Phenotype (%): 19%
  Population Mitochondria Different-Phenotype (%): 7%
  Population Mitotic Cells (%): 100%
  Population Normal (%): 87%
  Population Pyknosed Nuclei (%): 6%
  Population Tubulin-Different-Phenotype (%): 21%
  Total Cell Count: 72
Fibroblast [1]; [13]
  Population Apoptotic (%): 78%
  Population Fragmented Nuclei (%): 39%
  Population Healthy Nuclei (%): 43%
  Population Hoechst High Intensity Objects (%): 18%
  Population Membrane Permeable-Phenotype (%): 29%
  Population Mitochondria Different-Phenotype (%): 4%
  Population Mitotic Cells (%): 21%
  Population Normal (%): 81%
  Population Pyknosed Nuclei (%): 17%
  Population Tubulin-Different-Phenotype (%): 56%
  Total Cell Count: 135
Fibroblast [1]; [14]
  Population Apoptotic (%): 100%
  Population Fragmented Nuclei (%): 56%
  Population Healthy Nuclei (%): 42%
  Population Hoechst High Intensity Objects (%): 15%
  Population Membrane Permeable-Phenotype (%): 33%
  Population Mitochondria Different-Phenotype (%): 1%
  Population Mitotic Cells (%): 0%
  Population Normal (%): 85%
  Population Pyknosed Nuclei (%): 0%
  Population Tubulin-Different-Phenotype (%): 50%
  Total Cell Count: 140
HEK-293T; [15]
  Growth Rate: 0
HEK-293T; [16]
  Growth Rate: 1
HEK-293T; [17]
  Growth Rate: 0
HEK-293T; [18]
  Growth Rate: 0
HEK-293T; [19]
  Growth Rate: 0
HEK-293T; [20]
  Growth Rate: 0
Fibroblast [2]; [15]
  Growth Rate: 0
Fibroblast [2]; [17]
  Growth Rate: 1
Fibroblast [2]; 6 h, replicate number 2, timepoint 6 hours
  Growth Rate: 0
Fibroblast [2]; [18]
  Growth Rate: 1
Fibroblast [2]; [21]
  Growth Rate: 0
Fibroblast [2]; [19]
  Growth Rate: 1
Fibroblast [2]; 18 h, replicate number 2, timepoint 18 hours
  Growth Rate: 0
Fibroblast [2]; [20]
  Growth Rate: 1
Fibroblast [2]; 24 h, replicate number 2, timepoint 24 hours
  Growth Rate: 0
U2OS; [15]
  Growth Rate: 0
U2OS; [16]
  Growth Rate: 1
U2OS; [17]
  Growth Rate: 1
U2OS; [18]
  Growth Rate: 1
U2OS; [21]
  Growth Rate: 0
U2OS; [19]
  Growth Rate: 0
U2OS; [20]
  Growth Rate: 0
